Measured values: ChEMBL document CHEMBL5356943, “Development of anti-HBV agents targeting HBV capsid proteins” (RSC Med Chem, 2023)

Assays:
[1] = Cytotoxicity against human HepG2 cells assessed as reduction in cell viability incubated for 7 days by MTT assay; type: toxicity, cell-based; settings: time 7 day
Procedure, shortened: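 HepG2 (human hepatocellular carcinoma) viability by MTT assay, optical density read on a kinetic microplate reader. CC50 is the concentration giving 50% reduction of viability. Mean of at least two independent experiments.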

[2] = (§1) Ratio of compound EC50 to N-((5-bromopyridin-2-yl)carbamothioyl)-4-chlorobenzamide EC50 for antiviral activity against Hepatitis B virus genotype C infected in chimeric humanized liver mouse model PXB cells assessed as inhibition of HBsAg level treated with infected cells on day 2 and measured on day 12 to 14 by ELISA; type: functional; settings: time 10-12 day
Procedure, shortened: (§2)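 PXB hepatocytes received serially diluted compound on day 2 and HBV genotype C on day 0. After 20–28 h, cells were washed and compound-containing medium renewed. Supernatant antigen on days 12–14 was measured by ELISA to give EC50 (50% antigen reduction). Each value is expressed as a ratio to the EC50 of the parent lead compound in the same antigen assay.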

[3] = as §1, with “HBcrAg” for “HBsAg”; type: functional; settings: time 10-12 day; procedure, shortened: as §2
Hepatitis B virus [4] = assay: Antiviral activity against Hepatitis B virus genotype C infected in chimeric humanized liver mouse model PXB cells assessed as inhibition of HBsAg level treated with infected cells on day 2 and measured on day 12 to 14 by ELISA; type: functional, organism-based
Procedure, shortened: (§3)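 Human hepatocytes (PXB cells) from chimeric humanized-liver mice were seeded in 96-well plates, with serially diluted compound in fresh medium added on day 2. HBV genotype C was added on day 0. After 20–28 h, cells were PBS-washed and medium plus compound replenished. Supernatants were harvested on days 12–14, and antigen was quantified by ELISA. EC50 is the concentration giving 50% antigen reduction.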

Hepatitis B virus [5] = assay: Antiviral activity against Hepatitis B virus genotype C infected in chimeric humanized liver mouse model PXB cells assessed as inhibition of HBcrAg level treated with infected cells on day 2 and measured on day 12 to 14 by ELISA; type: functional, organism-based; procedure, shortened: as §3
[6] = Cytotoxicity against human SSP-25 cells assessed as reduction in cell viability by MTT assay; type: toxicity, cell-based
Procedure, shortened: (§4)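 Each cell line cultured with serially diluted compound, then viability measured by MTT assay on a microplate reader. CC50 is the concentration giving 50% reduction of viability.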

[7] = Cytotoxicity against human RBE cells assessed as reduction in cell viability by MTT assay; type: toxicity, cell-based; procedure, shortened: as §4
[8] = Cytotoxicity against human HLE cells assessed as reduction in cell viability by MTT assay; type: toxicity, cell-based; procedure, shortened: as §4
[9] = Cytotoxicity against human LI90 cells assessed as reduction in cell viability by MTT assay; type: toxicity, cell-based; procedure, shortened: as §4
[10] = Cytotoxicity against human HuCCT-1 cells assessed as reduction in cell viability by MTT assay; type: toxicity, cell-based; procedure, shortened: as §4
[11] = Cytotoxicity against human Li-7 cells assessed as reduction in cell viability by MTT assay; type: toxicity, cell-based; procedure, shortened: as §4
[12] = Cytotoxicity against human G415 cells assessed as reduction in cell viability by MTT assay; type: toxicity, cell-based; procedure, shortened: as §4
[13] = Cytotoxicity against human Huh-7 cells assessed as reduction in cell viability by MTT assay; type: toxicity, cell-based; procedure, shortened: as §4

Row | Compound | CC50 at 168 h [1] [µM] | Ratio EC50 [2] | Ratio EC50 [3] | also measured
1 | O=C(NC(=S)Nc1ccc(C(F)(F)F)cn1)c1ccc(C(F)(F)F)cc1 | > 100 | >2.9 | 16 | 
2 | O=C(NC(=S)Nc1cc(-c2ccccc2)c(C(F)(F)F)cn1)c1ccc(Cl)cc1 | > 100 | 11 | 22 | 
3 | O=C(NC(=S)Nc1ccc(Br)cn1)c1ccc(Cl)cc1 | > 100 |  |  | EC50 (Hepatitis B virus [4]): 0.69 µM; EC50 (Hepatitis B virus [5]): 0.044 µM
4 | O=C(NC(=S)Nc1ccc(C(F)(F)F)cn1)c1ccc(O)cc1 | 23.7 | >4.8 | 0.86 | 
5 | CC(C)c1ccc(C(=O)NC(=S)Nc2ccc(C(F)(F)F)cn2)cc1 | 61.9 | >4.8 | >12 | 
6 | O=C(NC(=S)Nc1ccc(Cl)cn1)c1ccc(Cl)cc1 | 66.3 | 6.9 | 7.5 | 
7 | O=C(NC(=S)Nc1ccc(C(F)(F)F)cn1)c1ccc([N+](=O)[O-])cc1 | > 100 | 0.37 | 2.7 | 
8 | O=C(NC(=S)Nc1ccc(C(F)(F)F)cn1)c1ccc(F)cc1 | 42.2 | >4.8 | >12 | 
9 | O=C(NC(=S)Nc1ccccn1)c1ccc(Cl)cc1 | 26.8 | 5.5 | 7.6 | 
10 | O=C(NC(=S)Nc1ccc(C(F)(F)F)cn1)c1ccc(I)cc1 | > 100 | >4.8 | >12 | 
11 | O=C(NC(=S)Nc1ccc(C(F)(F)F)cn1)c1ccc(Cl)cc1 | > 100 | 0.005 | 0.032 | CC50 [6]: 61.3 µM; CC50 [7]: > 100 µM; CC50 [8]: > 100 µM; CC50 [9]: > 100 µM; CC50 [10]: > 100 µM; CC50 [11]: > 100 µM; CC50 [12]: > 100 µM; CC50 [13]: > 100 µM
12 | O=C(NC(=S)Nc1ccc(C(F)(F)F)cn1)c1ccc(Br)cc1 | > 100 | 2.7 | 3.8 | 
13 | CC(C)(C)c1ccc(C(=O)NC(=S)Nc2ccc(C(F)(F)F)cn2)cc1 | > 100 | >4.8 | >12 | 
14 | COc1ccc(C(=O)NC(=S)Nc2ccc(C(F)(F)F)cn2)cc1 | 75.9 | >4.8 | >12 | 
15 | O=C(NC(=S)Nc1ccc(F)cn1)c1ccc(Cl)cc1 | > 100 | 8.1 | 6.2 | 
16 | O=C(NC(=S)Nc1ccc(Br)cn1)c1ccc(Br)cc1 | 41.8 | >4.8 | >12 | 
17 | Cc1ccc(NC(=S)NC(=O)c2ccc(Cl)cc2)nc1 | 43.8 | 3.8 | 3.7 | 
18 | C[C@H](Cn1cnc2c(N)ncnc21)OCP(=O)(O)O [TENOFOVIR ANHYDROUS] |  |  |  | EC50 (Hepatitis B virus [4]): > 2 µM; EC50 (Hepatitis B virus [5]): 0.36 µM
19 | Cc1ccc(C(=O)NC(=S)Nc2ccc(C(F)(F)F)cn2)cc1 | 89.8 | >4.8 | >12 | 
20 | O=C(NC(=S)Nc1ccc([N+](=O)[O-])cn1)c1ccc(Cl)cc1 | > 100 | 12 | 20 | 
21 | O=C(NC(=S)Nc1ccc(Br)cn1)c1ccc(C(F)(F)F)cc1 | > 100 | 0.63 | 1.7 | CC50 [6]: 76.3 µM; CC50 [7]: 81.1 µM; CC50 [8]: > 100 µM; CC50 [9]: 62.1 µM; CC50 [10]: > 100 µM; CC50 [11]: > 100 µM; CC50 [12]: > 100 µM; CC50 [13]: 92.7 µM
22 | O=C(NC(=S)Nc1cc2ccccc2cn1)c1ccc(Cl)cc1 | 79.1 | 31 | 2.9 | 
